Source: ChEMBL document CHEMBL5303300, “EUbOPEN Chemogenomics Library - Multiplex” (2023)
“And” between values parts separate entries of the source, which are not always exact repeats. Equal entries are not always repeated.

Tested on: HEK-293T
Assay: Multiplex assay against HEK293T
Assay type: toxicity, cell-based
Conditions: human, number of replicates 2
How it was run: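 Per cents of healthy-nucleus cells form the tubulin, mitochondrial-mass and membrane-permeability phenotype values. Live cells were stained at seeding with Hoechst33342, BioTracker Green Microtubule Cytoskeleton Dye, MitoTracker Red and Annexin V Alexa Fluor 680. After compound addition they were imaged on a CQ1 microscope at 37°C and 5% CO2, and CellPathfinder machine-learning gating split them into Hoechst high-intensity objects or normal cells, normal cells into healthy, pyknosed or fragmented nuclei, and pyknosed cells into mitotic or apoptotic.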

[1] = 12 h, 1 µM, compound concentration 1 uM
[2] = 12 h, 10 µM, compound concentration 10 uM
[3] = 24 h, 1 µM, compound concentration 1 uM
[4] = 24 h, 10 µM, compound concentration 10 uM
[5] = 48 h, 1 µM, compound concentration 1 uM
[6] = 48 h, 10 µM, compound concentration 10 uM

## Cc1cn(CCN2CCN(c3ccccc3-c3cc(C#N)cc(C(=O)NCCCN4CCCC4)c3)CC2)c2ccccc12
[1]
  Population Apoptotic (%): 34% and 44%
  Population Fragmented Nuclei (%): 3%
  Population Healthy Nuclei (%): 82% and 84%
  Population Hoechst High Intensity Objects (%): 7% and 6%
  Population Membrane Permeable-Phenotype (%): 3% and 4%
  Population Mitochondria Different-Phenotype (%): 26% and 20%
  Population Mitotic Cells (%): 65% and 55%
  Population Normal (%): 92% and 93%
  Population Pyknosed Nuclei (%): 13% and 12%
  Population Tubulin-Different-Phenotype (%): 72% and 71%
  Total Cell Count: 634 and 574
[2]
  Population Apoptotic (%): 70% and 65%
  Population Fragmented Nuclei (%): 2%
  Population Healthy Nuclei (%): 81% and 78%
  Population Hoechst High Intensity Objects (%): 5%
  Population Membrane Permeable-Phenotype (%): 2% and 1%
  Population Mitochondria Different-Phenotype (%): 71% and 72%
  Population Mitotic Cells (%): 30% and 34%
  Population Normal (%): 94%
  Population Pyknosed Nuclei (%): 16% and 18%
  Population Tubulin-Different-Phenotype (%): 97% and 94%
  Total Cell Count: 511 and 463
[3]
  Population Apoptotic (%): 46% and 42%
  Population Fragmented Nuclei (%): 5% and 3%
  Population Healthy Nuclei (%): 86% and 89%
  Population Hoechst High Intensity Objects (%): 8%
  Population Membrane Permeable-Phenotype (%): 3%
  Population Mitochondria Different-Phenotype (%): 12%
  Population Mitotic Cells (%): 53% and 57%
  Population Normal (%): 91%
  Population Pyknosed Nuclei (%): 7% and 6%
  Population Tubulin-Different-Phenotype (%): 57% and 51%
  Total Cell Count: 1111 and 826
[4]
  Population Apoptotic (%): 77% and 76%
  Population Fragmented Nuclei (%): 1% and 3%
  Population Healthy Nuclei (%): 85% and 79%
  Population Hoechst High Intensity Objects (%): 9% and 4%
  Population Membrane Permeable-Phenotype (%): 1% and 2%
  Population Mitochondria Different-Phenotype (%): 88% and 81%
  Population Mitotic Cells (%): 22% and 23%
  Population Normal (%): 90% and 95%
  Population Pyknosed Nuclei (%): 12% and 16%
  Population Tubulin-Different-Phenotype (%): 97% and 95%
  Total Cell Count: 524 and 487
[5]
  Population Apoptotic (%): 16% and 21%
  Population Fragmented Nuclei (%): 14% and 8%
  Population Healthy Nuclei (%): 82% and 87%
  Population Hoechst High Intensity Objects (%): 10% and 8%
  Population Membrane Permeable-Phenotype (%): 5% and 3%
  Population Mitochondria Different-Phenotype (%): 1% and 4%
  Population Mitotic Cells (%): 83% and 78%
  Population Normal (%): 89% and 91%
  Population Pyknosed Nuclei (%): 3% and 4%
  Population Tubulin-Different-Phenotype (%): 27% and 31%
  Total Cell Count: 2524 and 1476
[6]
  Population Apoptotic (%): 65% and 73%
  Population Fragmented Nuclei (%): 6% and 8%
  Population Healthy Nuclei (%): 82% and 77%
  Population Hoechst High Intensity Objects (%): 7% and 11%
  Population Membrane Permeable-Phenotype (%): 3% and 1%
  Population Mitochondria Different-Phenotype (%): 57% and 66%
  Population Mitotic Cells (%): 34% and 26%
  Population Normal (%): 92% and 88%
  Population Pyknosed Nuclei (%): 10% and 14%
  Population Tubulin-Different-Phenotype (%): 90% and 93%
  Total Cell Count: 709 and 587

## COC(=O)Nc1nc2c(s1)-c1c(c(-c3cccnc3)nn1-c1ccc(C3(N(C)C)CC3)cc1)CC2.Cl.Cl
[1]
  Population Apoptotic (%): 62% and 58%
  Population Fragmented Nuclei (%): 5% and 1%
  Population Healthy Nuclei (%): 82% and 89%
  Population Hoechst High Intensity Objects (%): 11% and 10%
  Population Membrane Permeable-Phenotype (%): 1%
  Population Mitochondria Different-Phenotype (%): 41% and 51%
  Population Mitotic Cells (%): 37% and 41%
  Population Normal (%): 88% and 89%
  Population Pyknosed Nuclei (%): 12% and 9%
  Population Tubulin-Different-Phenotype (%): 75% and 76%
  Total Cell Count: 359 and 348
[2]
  Population Apoptotic (%): 73% and 64%
  Population Fragmented Nuclei (%): 5%
  Population Healthy Nuclei (%): 75% and 82%
  Population Hoechst High Intensity Objects (%): 17% and 10%
  Population Membrane Permeable-Phenotype (%): 3%
  Population Mitochondria Different-Phenotype (%): 66% and 52%
  Population Mitotic Cells (%): 26% and 35%
  Population Normal (%): 82% and 89%
  Population Pyknosed Nuclei (%): 18% and 11%
  Population Tubulin-Different-Phenotype (%): 90% and 87%
  Total Cell Count: 245 and 351
[3]
  Population Apoptotic (%): 66% and 71%
  Population Fragmented Nuclei (%): 4%
  Population Healthy Nuclei (%): 81% and 82%
  Population Hoechst High Intensity Objects (%): 20% and 17%
  Population Membrane Permeable-Phenotype (%): 2% and 1%
  Population Mitochondria Different-Phenotype (%): 43% and 55%
  Population Mitotic Cells (%): 33% and 28%
  Population Normal (%): 79% and 82%
  Population Pyknosed Nuclei (%): 14% and 12%
  Population Tubulin-Different-Phenotype (%): 81% and 85%
  Total Cell Count: 313 and 342
[4]
  Population Apoptotic (%): 67% and 58%
  Population Fragmented Nuclei (%): 8% and 6%
  Population Healthy Nuclei (%): 70% and 78%
  Population Hoechst High Intensity Objects (%): 15% and 18%
  Population Membrane Permeable-Phenotype (%): 4% and 3%
  Population Mitochondria Different-Phenotype (%): 70% and 52%
  Population Mitotic Cells (%): 32% and 41%
  Population Normal (%): 85% and 81%
  Population Pyknosed Nuclei (%): 21% and 14%
  Population Tubulin-Different-Phenotype (%): 86% and 82%
  Total Cell Count: 240 and 296
[5]
  Population Apoptotic (%): 62%
  Population Fragmented Nuclei (%): 11% and 8%
  Population Healthy Nuclei (%): 81% and 80%
  Population Hoechst High Intensity Objects (%): 23% and 25%
  Population Membrane Permeable-Phenotype (%): 1%
  Population Mitochondria Different-Phenotype (%): 19% and 27%
  Population Mitotic Cells (%): 37%
  Population Normal (%): 76% and 74%
  Population Pyknosed Nuclei (%): 6% and 11%
  Population Tubulin-Different-Phenotype (%): 78% and 76%
  Total Cell Count: 490 and 355
[6]
  Population Apoptotic (%): 64% and 60%
  Population Fragmented Nuclei (%): 8% and 11%
  Population Healthy Nuclei (%): 77% and 80%
  Population Hoechst High Intensity Objects (%): 17% and 20%
  Population Membrane Permeable-Phenotype (%): 3% and 2%
  Population Mitochondria Different-Phenotype (%): 45% and 39%
  Population Mitotic Cells (%): 35% and 40%
  Population Normal (%): 82% and 79%
  Population Pyknosed Nuclei (%): 13% and 8%
  Population Tubulin-Different-Phenotype (%): 80% and 77%
  Total Cell Count: 310 and 354

## O=C1NC(=O)C(c2ccccc2[N+](=O)[O-])=C1Nc1ccc(O)c(Cl)c1
[1]
  Population Apoptotic (%): 41% and 45%
  Population Fragmented Nuclei (%): 4% and 2%
  Population Healthy Nuclei (%): 82% and 83%
  Population Hoechst High Intensity Objects (%): 6% and 3%
  Population Membrane Permeable-Phenotype (%): 2%
  Population Mitochondria Different-Phenotype (%): 11% and 12%
  Population Mitotic Cells (%): 58% and 54%
  Population Normal (%): 93% and 96%
  Population Pyknosed Nuclei (%): 13%
  Population Tubulin-Different-Phenotype (%): 41%
  Total Cell Count: 694 and 574
[2]
  Population Apoptotic (%): 32% and 38%
  Population Fragmented Nuclei (%): 6% and 5%
  Population Healthy Nuclei (%): 82% and 87%
  Population Hoechst High Intensity Objects (%): 4% and 7%
  Population Membrane Permeable-Phenotype (%): 6% and 4%
  Population Mitochondria Different-Phenotype (%): 8% and 5%
  Population Mitotic Cells (%): 67% and 61%
  Population Normal (%): 95% and 92%
  Population Pyknosed Nuclei (%): 11% and 7%
  Population Tubulin-Different-Phenotype (%): 34% and 31%
  Total Cell Count: 496 and 670
[3]
  Population Apoptotic (%): 40% and 37%
  Population Fragmented Nuclei (%): 4% and 3%
  Population Healthy Nuclei (%): 86% and 88%
  Population Hoechst High Intensity Objects (%): 5% and 7%
  Population Membrane Permeable-Phenotype (%): 2%
  Population Mitochondria Different-Phenotype (%): 3% and 5%
  Population Mitotic Cells (%): 59% and 62%
  Population Normal (%): 94% and 92%
  Population Pyknosed Nuclei (%): 8%
  Population Tubulin-Different-Phenotype (%): 22% and 24%
  Total Cell Count: 1100 and 894
[4]
  Population Apoptotic (%): 26% and 19%
  Population Fragmented Nuclei (%): 4% and 8%
  Population Healthy Nuclei (%): 89% and 83%
  Population Hoechst High Intensity Objects (%): 5% and 7%
  Population Membrane Permeable-Phenotype (%): 5% and 3%
  Population Mitochondria Different-Phenotype (%): 2% and 1%
  Population Mitotic Cells (%): 73% and 80%
  Population Normal (%): 94% and 92%
  Population Pyknosed Nuclei (%): 6% and 7%
  Population Tubulin-Different-Phenotype (%): 14% and 18%
  Total Cell Count: 721 and 1015
[5]
  Population Apoptotic (%): 14% and 15%
  Population Fragmented Nuclei (%): 13% and 9%
  Population Healthy Nuclei (%): 83% and 87%
  Population Hoechst High Intensity Objects (%): 7% and 9%
  Population Membrane Permeable-Phenotype (%): 5% and 4%
  Population Mitochondria Different-Phenotype (%): 0%
  Population Mitotic Cells (%): 85% and 84%
  Population Normal (%): 92% and 90%
  Population Pyknosed Nuclei (%): 2% and 3%
  Population Tubulin-Different-Phenotype (%): 12% and 11%
  Total Cell Count: 2762 and 1997
[6]
  Population Apoptotic (%): 11% and 2%
  Population Fragmented Nuclei (%): 14% and 21%
  Population Healthy Nuclei (%): 82% and 77%
  Population Hoechst High Intensity Objects (%): 6% and 9%
  Population Membrane Permeable-Phenotype (%): 7% and 8%
  Population Mitochondria Different-Phenotype (%): 0%
  Population Mitotic Cells (%): 88% and 97%
  Population Normal (%): 93% and 90%
  Population Pyknosed Nuclei (%): 3% and 1%
  Population Tubulin-Different-Phenotype (%): 7%
  Total Cell Count: 1557 and 2547
